SMILES strings stand for the structures.

Assay [1] is filed under the species Rattus norvegicus. Put plainly: Displacement of [35S]TBPS from Wistar rat brain GABAA receptor at 100 nM relative to control. In short, it runs like this:
(§1)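 Whole-brain membranes from adult male Wistar rats, resuspended in 20 mM KH2PO4/200 mM KCl, pH 7.4. Incubated 60 min at 37 °C with 2 nM [35S]TBPS, 1 µM GABA and steroid at 1 nM–10 µM. Nonspecific binding defined with 200 µM picrotoxinin. Binding expressed as % of DMSO control samples.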

For assay [2], the species on record is Rattus norvegicus. The experiment in a line: Displacement of [35S]TBPS from Wistar rat brain GABAA receptor relative to control. In short, it runs like this: as §1
A short description of assay [3]: Displacement of [35S]TBPS from Wistar rat brain GABAA receptor. In short, it runs like this:
as §1

For `CC(=O)[C@H]1[C@H](C(CO)CO)C[C@H]2[C@@H]3CC[C@H]4C[C@H](O)CC[C@]4(C)[C@H]3CC[C@@]21C`, the inhibition in the assay listed under Rattus norvegicus [1] is under 15%.

`CC(=O)[C@H]1[C@H](CC(N)=O)C[C@H]2[C@@H]3CC[C@H]4C[C@H](O)CC[C@]4(C)[C@H]3CC[C@@]21C` showed an inhibition in the assay filed under Rattus norvegicus [1] of under 15%.

The compound `CC(=O)[C@H]1[C@H](OCCO)C[C@H]2[C@@H]3CC[C@H]4C[C@H](O)CC[C@]4(C)[C@H]3CC[C@@]21C` showed an inhibition in the assay listed under Rattus norvegicus [1] of under 15%.

Compound `CC(=O)[C@H]1[C@H](OCCOCCO)C[C@H]2[C@@H]3CC[C@H]4C[C@H](O)CC[C@]4(C)[C@H]3CC[C@@]21C` had an inhibition in the assay filed under Rattus norvegicus [1] of under 15%.

In the assay filed under Rattus norvegicus [1], `CC(=O)[C@H]1[C@H](CC#N)C[C@H]2[C@@H]3CC[C@H]4C[C@H](O)CC[C@]4(C)[C@H]3CC[C@@]21C` displayed an inhibition of under 15%.

Take `CC(=O)[C@H]1[C@H](C(COC(N)=O)COC(N)=O)C[C@H]2[C@@H]3CC[C@H]4C[C@H](O)CC[C@]4(C)[C@H]3CC[C@@]21C`: the Imax in the assay listed under Rattus norvegicus [2] was found to be 26%. The compound also returned an IC50 in assay [3] of 86 nM.

For `CC(=O)[C@H]1[C@H](OCC(O)CO)C[C@H]2[C@@H]3CC[C@H]4C[C@H](O)CC[C@]4(C)[C@H]3CC[C@@]21C` (stereo partly drawn), in the assay filed under Rattus norvegicus [1], the inhibition is under 15%.

For the compound `CC(=O)[C@H]1[C@H](CC(=O)O)C[C@H]2[C@@H]3CC[C@H]4C[C@H](O)CC[C@]4(C)[C@H]3CC[C@@]21C`, in the assay filed under Rattus norvegicus [2], the Imax is 19%. The compound further came in with an IC50 in assay [3] of 40 nM.

Consider `NC(=O)OCC(COC(N)=O)c1ccccc1` [FELBAMATE], for which, in the assay listed under Rattus norvegicus [2], the Imax was 18%. This compound had an IC50 in assay [3] of 95 nM.

Turning to `CC(=O)[C@H]1CC[C@H]2[C@@H]3CC[C@H]4C[C@H](O)CC[C@]4(C)[C@H]3CC[C@]12C` [BREXANOLONE], the Imax in the assay filed under Rattus norvegicus [2] turned out to be 79%. The compound further returned a concentration for half-maximal inhibition (IC50) in assay [3] of 80 nM.

`CC(=O)[C@H]1[C@H](CCOC(N)=O)C[C@H]2[C@@H]3CC[C@H]4C[C@H](O)CC[C@]4(C)[C@H]3CC[C@@]21C`: in the assay filed under Rattus norvegicus [2], the Imax was 61%. Besides, the IC50 in assay [3] was found to be 750 nM.

In turn, `CC(=O)[C@H]1[C@H](CCOC(N)=O)C[C@H]2[C@@H]3CC[C@H]4C[C@H](OC(N)=O)CC[C@]4(C)[C@H]3CC[C@@]21C` returned an Imax in the assay filed under Rattus norvegicus [2] of 59%. Further, the concentration for half-maximal inhibition (IC50) in assay [3] stood at 300 nM.

Source of the values: ChEMBL document CHEMBL1153386, “Allopregnanolone (3alpha-hydroxy-5alpha-pregnan-20-one) derivatives with a polar chain in position 16alpha: synthesis and activity” (J Med Chem, 2009).
